According to article PMC10730135 (Human Vaccines & Immunotherapeutics, 2023):
“Also recorded” adds a separate entry of the source.

Columns and labels:
CD8+T cells = assay: IFN-γ ELISA of DC/CD8+T cell co-culture supernatant; type: cell-based, human; conditions: for IFN-γ content in culture medium (ELISA): 12th day of co-cultivation of DCs and CD8+T cells, compared with NP-CTL; for capacity of induced CTLs to produce IFN-γ: ELISA and ELISPOT taken together, compared to other peptides of CT23
[1] = test system: HLA-A2 molecules on T2 cell surface; assay: T2 cell binding assay; parameters: species or system human; conditions: in words
Procedure, shortened: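 T2 cells (1 × 10^6/mL) incubated 18 h at 37°C, 5% CO2 with 50 µg/mL peptide in RPMI-1640 plus 3 µg/mL human β2-microglobulin; no-peptide blank included. Washed three times in PBS, stained 30 min with FITC anti-HLA-A2, MFI read by flow cytometry. FI = (MFI peptide − MFI blank)/MFI blank. Classes: FI >1.0 high, 0.5–1.0 medium, <0.5 low.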

CTLs = assay: IFN-γ ELISPOT of peptide-induced CTLs; type: cell-based, human; conditions: CTLs 1 × 10^5 cells/well, 20 hours; compared to NP-CTL
Procedure, shortened: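 CTLs from HLA-A2+ donor CD8+ T cells stimulated with DCs loaded with peptide (50 μg/mL) or recombinant protein (100 μg/mL). Ratio 10:1, rhIL-2 20 ng/mL, restimulation days 7 and 12, harvested day 15. Added to anti-IFN-γ-coated wells with PHA positive and background control wells; 20 h at 37°C, 5% CO2. Biotinylated antibody, streptavidin–enzyme conjugate and substrate added; spots counted by analyzer.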

[2] = test system: T2 cells loaded with peptide P7; assay: Cytotoxicity assay; type: cell-based, human; conditions: LDH release, effector:target 50:1, 4 h; mean±standard deviation; SD
Procedure, shortened: (§1)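 Effectors: CD8+ T cells from HLA-A2+ donor PBMCs, co-cultured 10:1 with peptide- or protein-loaded DCs. rhIL-2 20 ng/mL from day 2; restimulated days 7 and 12; collected day 15. Targets grown in RPMI-1640/10% FBS. After 4 h, supernatant incubated with LDH substrate 30 min at RT in the dark, then stopped and read at OD490. Killing % = (experimental − effector and target spontaneous release)/(target maximum − target spontaneous release).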

U87 (HLA-A *0201+,CT23+) = assay: Cytotoxicity assay; type: cell-based, human; conditions: LDH release, effector:target 50:1, 4 h; mean±standard deviation; SD
Procedure, shortened: as §1

[3] = test system: SKOV3 (HLA-A *0201−, CT23+); assay: Cytotoxicity assay; type: cell-based, human; conditions: LDH release, effector:target 50:1, 4 h
Procedure, shortened: as §1

[4] = test system: OVCAR-3 (HLA-A *0201+, CT23+); assay: Cytotoxicity assay; type: cell-based, human; conditions: LDH release, effector:target 50:1, 4 h; mean±standard deviation; SD
Procedure, shortened: as §1

[5] = test system: T2 cells without loading peptides; assay: Cytotoxicity assay; type: cell-based, human; conditions: LDH release, effector:target 50:1, 4 h
Procedure, shortened: as §1

| Sequence | IFN-γ content in culture medium (ELISA) (CD8+T cells) | capacity of induced CTLs to produce IFN-γ (CD8+T cells) | binding affinity to HLA-A2 molecules (class by FI) [1] | other results |
| --- | --- | --- | --- | --- |
| ALLTPTWKA [P1] | statistical significance compared with NP-CTL | stronger capacity to produce IFN-γ | higher binding affinity | – |
| ALLVLCYSI [P7] | highest IFN-γ secretion | stronger capacity to produce IFN-γ | higher binding affinity; also recorded: highest binding affinity | number of IFN-γ-positive cells (ELISPOT) (CTLs): significant statistical difference; killing rate of P7-induced CTLs on T2 cells loaded with peptide P7 [2]: 64.95 ± 6.09%; killing rate of peptide-induced CTLs on U87 (U87 (HLA-A *0201+,CT23+)): 31.42 ± 0.85%; killing effect of peptide-induced CTLs on HLA-A*0201 negative SKOV3 tumor cells [3]: no killing effect; also recorded: did not exhibit any killing effect; killing rate of peptide-induced CTLs on OVCAR-3 [4]: 31.81 ± 9.82%; killing effect of P7-induced CTLs on T2 cells without loaded peptide P7 [5]: did not exhibit any significant killing effect; also recorded: no killing effect |
| LLASQSLSI [P6] | statistical significance compared with NP-CTL | stronger capacity to produce IFN-γ | higher binding affinity | – |
| MIMENIQEL [P5] | – | – | higher binding affinity | – |
| QLPHTEALL [P4] | statistical significance compared with NP-CTL | stronger capacity to produce IFN-γ | higher binding affinity | – |
| RLSNNVEEL [P2] | – | – | higher binding affinity | – |
| VLCSQPVSI [P3] | – | – | moderate | – |
